Consider 2 molecules from ChEMBL document CHEMBL2046346, “Discovery of phenylpropanoic acid derivatives containing polar functionalities as potent and orally bioavailable G protein-coupled receptor 40 agonists for the treatment of type 2 diabetes” (J Med Chem, 2012).

In series [1] the target is T1, Free fatty acid receptor 1 (Homo sapiens, UniProt O14842). Nature of the series: Displacement of 3-[4-({2',6'-dimethyl-6-[(4-[3H])phenylmethoxy]biphenyl-3-yl}methoxy)phenyl] propanoic acid from human GPR40 receptor expressed in CHO cell membrane after 90 mins by liquid scintillation counting in the presence of 0.2% BSA. Type of series: cell membranes. The procedure, abridged: (§1)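 Membranes from CHO lines stably expressing human or rat GPR40, buffer 25 mmol/L Tris-HCl pH 7.5, 5 mmol/L EDTA, protease inhibitors, 0.05% CHAPS, 0.2% fatty-acid-free BSA. Tritiated ligand at 2 or 6 nmol/L with graded test compound, 90 min room temperature, GF/C filtration, scintillation counting. Nonspecific binding: 10 μmol/L unlabeled ligand. IC50 by nonlinear regression, Ki = IC50/(1+[L]/Kd).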
T1 sequence (O14842 whole entry): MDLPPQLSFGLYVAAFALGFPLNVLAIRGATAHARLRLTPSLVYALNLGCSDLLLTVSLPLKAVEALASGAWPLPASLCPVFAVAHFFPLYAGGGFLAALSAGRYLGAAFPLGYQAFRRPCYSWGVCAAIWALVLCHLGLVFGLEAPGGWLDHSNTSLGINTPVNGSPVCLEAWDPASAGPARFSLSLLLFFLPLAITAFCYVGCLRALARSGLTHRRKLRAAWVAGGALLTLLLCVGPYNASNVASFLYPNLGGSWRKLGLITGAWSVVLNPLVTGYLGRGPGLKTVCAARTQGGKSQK

Series [2] concerns Rattus norvegicus. Kind of series: Insulinotropic activity in fasted Wistar fatty rat assessed as decrease in blood glucose level at 0.3 mg/kg, po administered 30 mins prior to glucose-challenge by oral glucose tolerance test relative to vehicle treated control. In kind it is functional, organism-based. Set-up: dose 0.3 mg/kg. The procedure, abridged: (§2)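 Thirteen-week-old female Wistar fatty rats, overnight fasted, grouped on body weight, PG, TG, NEFA (n = 6). Oral dose (0.1–1 mg/kg, 0.5% methylcellulose vehicle) 30 min before oral glucose 1 g/kg; tail-vein blood at 0, 10, 30, 60, 120 min; plasma glucose by analyzer, insulin by RIA.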

For series [3], the target named is T1, Free fatty acid receptor 1. Nature of the series: Agonist activity at human GPR40 receptor expressed in CHO cells assessed as increase in intracellular calcium level for 90 secs by FLIPR assay in the presence of 0.1% BSA. Type of series: functional, cell-based. The procedure, abridged:
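CHO dhfr cells stably expressing human GPR40 plated overnight, loaded 60 min at 37 °C with Fluo 4 AM (2.5 μg/mL), 2.5 mmol/L probenecid, 0.1% fatty acid-free BSA. Ca2+ rise after compound addition read 90 s; response scaled between vehicle (0%) and 10 μM γ-linolenic acid (100%).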

Series [4] is described as follows: Cytotoxicity against human HepG2 cells assessed as intracellular ATP level at 30 uM after 24 hrs by ATPlite assay relative to control. Conditions: read-out: Activity. Type of series: cell-based. In short, it runs like this:
(§3)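 HepG2 cells seeded 2 × 10^4/well, treated 1 day in DMEM with 0.5% FBS, 2 mM L-glutamine, 1 mM pyruvate. ATP measured by ATPlite luminescence; % of 1% DMSO control (RLU ratio ×100), n = 3.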
(In general: ATP-based viability assays read luminescence as a measure of living cells.)

Series [5] in a line: Metabolic stability in human hepatic microsomes. The note with it: liver microsomes, read-out: Stability. Type of series: ADME. In general terms: Microsomes from liver hold many membrane-bound enzymes, among them those of drug oxidation.
Series [6] relates to Rattus norvegicus. Kind of series: Induction of hypoglycemia in fasted Sprague-Dawley rat assessed as decrease in plasma glucose level below normal fasting level at 30 mg/kg, po. In kind it is organism-based. The arrangement: dose 30 mg/kg, route oral. Conditions: in vivo. In short, it runs like this: (§4)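 Eight-week-old male SD rats fasted overnight, grouped by body weight (n = 6), single oral dose in 0.5% methylcellulose vehicle; tail-vein blood before and 0.5, 1, 2, 3 h after dosing; plasma glucose by analyzer, insulin by ELISA; mean ± SD.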

The test system of series [7] is Rattus norvegicus. Kind of series: Toxicity in rat assessed as adverse effect at 15 to 150 mg/kg, po after 4 weeks. Type of series: organism-based. Conditions: in vivo, 672 h. The arrangement: dose 15-150 mg/kg, route oral. The procedure, abridged:
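Normal rats dosed orally at 15, 50 and 150 mg/kg for 4 weeks; adverse effects recorded.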

In series [8] the target is Free fatty acid receptor 1 (Rattus norvegicus, UniProt Q8K3T4). Nature of the series: Displacement of 3-[4-({2',6'-dimethyl-6-[(4-[3H])phenylmethoxy]biphenyl-3-yl}methoxy)phenyl] propanoic acid from rat GPR40 receptor expressed in CHO cell membrane after 90 mins by liquid scintillation counting in the presence of 0.2% BSA. Type of series: cell membranes. In short, it runs like this:
as §1

The nature of series [9]: Cytotoxicity against human HepG2 cells assessed as intracellular ATP level at 10 uM after 24 hrs by ATPlite assay relative to control. In kind it is cell-based. The note with it: read-out: Activity. The procedure, abridged:
as §3

For series [10], the system named is HepG2. Kind of series: Induction of apoptosis in human HepG2 cells assessed as caspase 3/7 activity at 10 uM after 24 hrs by caspase Glo assay relative to staurosporine. In kind it is cell-based. The note with it: hepg2, 24 h. The procedure, abridged: (§5)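 HepG2 cells seeded 2 × 10^4/well, treated 1 day in DMEM with 0.5% FBS, 2 mM L-glutamine, 1 mM pyruvate. Caspase-Glo 3/7 luminescence; activity = (compound − 1% DMSO)/(30 μM staurosporine − 1% DMSO) ×100, n = 3.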

Series [11] deals with Rattus norvegicus. Nature of the series: Insulinotropic activity in po dosed fasted Wistar fatty rat assessed as increase in insulin secretion administered 30 mins prior to glucose-challenge by oral glucose tolerance test relative to vehicle treated control. In kind it is functional, organism-based. In short, it runs like this:
as §2

Series [12] has as its system Rattus norvegicus. Nature of the series: Induction of hypoglycemia in fasted Sprague-Dawley rat assessed as increase in insulin secretion level at 30 mg/kg, po after 30 mins. Conditions: in vivo, 0.5 h.
The nature of series [13]: Lipophilicity, log D of the compound by RP-HPLC analysis. Type of series: physicochemical.
For series [14], the system named is Rattus norvegicus. Nature of the series: Insulinotropic activity in po dosed fasted Wistar fatty rat assessed as decrease in blood glucose level administered 30 mins prior to glucose-challenge by oral glucose tolerance test relative to vehicle treated control. In kind it is functional, organism-based. In short, it runs like this: as §2
The test system of series [15] is HepG2. Nature of the series: Induction of apoptosis in human HepG2 cells assessed as caspase 3/7 activity at 30 uM after 24 hrs by caspase Glo assay relative to staurosporine. Conditions: hepg2, 24 h. Type of series: cell-based. In short, it runs like this:
as §5

Series [16] is filed under the species Rattus norvegicus. Nature of the series: Insulinotropic activity in rat INS1(833/15) cells assessed as increase in insulin secretion at 30 uM after 2 hrs by competitive enzyme immunoassay in the presence of 11 mM glucose. Type of series: functional, cell-based. In short, it runs like this: (§6)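 INS-1 833/15 cells seeded on poly-L-lysine, cultured 2 days, preincubated in KRBH (0.2% FFA-free BSA) with 1 mM glucose, then 2 h in KRBH at 1–16 mM glucose with or without compound (DMSO vehicle). Secreted insulin by EIA; expressed as fold over 1 mM glucose alone, mean ± SD (n = 3–6).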

Series [17] relates to Rattus norvegicus. Nature of the series: Induction of hypoglycemia in fasted Sprague-Dawley rat assessed as increase in insulin secretion level at 30 mg/kg, po after 30 mins. Type of series: organism-based. The note with it: in vivo, 0.5 h. Set-up: dose 30 mg/kg, route oral. The procedure, abridged: as §4
The species entered for series [18] is Rattus norvegicus. Nature of the series: Insulinotropic activity in rat INS1(833/15) cells assessed as increase in insulin secretion at 30 uM after 2 hrs by competitive enzyme immunoassay in the presence of 16 mM glucose. In kind it is functional, cell-based. The procedure, abridged: as §6
Series [19] has as its system Rattus norvegicus. Nature of the series: Induction of hypoglycemia in fasted Sprague-Dawley rat assessed as decrease in plasma glucose level below normal fasting level at 10 mg/kg, po. In kind it is organism-based. Conditions: in vivo. Set-up: dose 10 mg/kg, route oral. The procedure, abridged:
as §4

The species entered for series [20] is Rattus norvegicus. Kind of series: Insulinotropic activity in rat INS1(833/15) cells assessed as increase in insulin secretion at 30 uM after 2 hrs by competitive enzyme immunoassay in the presence of low concentration of glucose. Type of series: functional, cell-based. The procedure, abridged: as §6

Active and inactive are the calls of the source. No cut-off for these calls is given here.

Chain of Free fatty acid receptor 1 (Rattus norvegicus, UniProt Q8K3T4) (Q8K3T4 whole entry): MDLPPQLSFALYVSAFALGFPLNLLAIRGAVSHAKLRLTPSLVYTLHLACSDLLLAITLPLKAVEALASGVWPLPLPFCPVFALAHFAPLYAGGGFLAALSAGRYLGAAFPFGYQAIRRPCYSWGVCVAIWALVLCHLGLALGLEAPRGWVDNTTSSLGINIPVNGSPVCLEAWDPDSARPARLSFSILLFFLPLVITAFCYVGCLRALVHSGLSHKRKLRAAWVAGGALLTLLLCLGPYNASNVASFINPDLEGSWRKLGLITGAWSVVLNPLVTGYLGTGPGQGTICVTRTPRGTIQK

What is called Ki is the equilibrium dissociation constant of an inhibitor or competing ligand from its target. The EC50 is the midpoint of the concentration-response curve. What is called logD is lipophilicity at a set pH, counting ionised and neutral species. High values mean a more lipophilic compound, low ones a more hydrophilic compound. For `Cc1cc(OCC2(O)CCS(=O)(=O)CC2)cc(C)c1-c1cccc(CNc2ccc(CCC(=O)O)c(F)c2)c1`, the figures for the Ki in [1] and in series [8] were 0.019 µM and 0.0045 µM, respectively. For the same molecule, the outcome with Rattus norvegicus [2] was Active. In addition, the EC50 in series [3] was determined as 0.029 µM. In addition, the viability at 24 h, 30 µM in series [4] turned out to be 75.9%. Also, the microsomal CLint in [5] came out at 2 µL/min/mg. In addition, the Activity entry with Rattus norvegicus [6] is “Non-toxic”; in the series on Rattus norvegicus [7], “Non-toxic”; with HepG2 [10], 0.8%; with Rattus norvegicus [11], “Dose-dependent effect”; with Rattus norvegicus [12], “Toxic”; with Rattus norvegicus [14], “Dose-dependent effect”. Moreover, the Activity with HepG2 [15] was found to be 0.5%. Moreover, in [9], the viability at 24 h, 10 µM came out at 88.1%. The molecule further yielded a log distribution coefficient (logD) in [13] of 2.14.

Turning to `COc1ccc(Cl)cc1C(=O)NCCc1ccc(S(=O)(=O)NC(=O)NC2CCCCC2)cc1` [GLYBURIDE], the result in the series listed under Rattus norvegicus [16], in the series filed under Rattus norvegicus [18] and in the series listed under Rattus norvegicus [20] was Active. The Activity entry with Rattus norvegicus [17] and in the series on Rattus norvegicus [19] was “Toxic” throughout.
